Measured values published in ChEMBL document CHEMBL1150957, “DNA-damaging steroidal alkaloids from Eclipta alba from the suriname rainforest1” (J Nat Prod, 1998).
Converted amounts (≈) assume the structure as drawn.

Key:
M109 = experiment: Cytotoxicity against mouse M109 cells; format: functional, cell-based
Saccharomyces cerevisiae [1] = experiment: Antifungal activity against Saccharomyces cerevisiae Sc7; format: functional
Candida albicans = experiment: Antifungal activity against Candida albicans SC5314; format: functional
Saccharomyces cerevisiae [2] = experiment: Antifungal activity against Saccharomyces cerevisiae 1140; format: functional
Summary of the method: (§1)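 Agar-well diffusion on mutant yeast lawns (1140 ise1 rad52; 1353 ISE+ rad52 top1; 1138 ise2 rad52). Stationary-phase YEPD cultures resuspended in 0.9% saline to 25% transmission at 600 nm, flooded onto YEPD agar with 0.8% Noble agar overlay, dried. Samples in DMSO-MeOH (1:1) added to 6-7 mm wells; nystatin control at 20 μg/mL; 30 °C, 36–48 h; IC12 (dose giving 12-mm zone) from dose–response curve.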

Saccharomyces cerevisiae [3] = experiment: Antifungal activity against Saccharomyces cerevisiae 1353; format: functional; summary of the method: as §1
Saccharomyces cerevisiae [4] = experiment: Antifungal activity against Saccharomyces cerevisiae 1138; format: functional; summary of the method: as §1

MIC (Saccharomyces cerevisiae [1]) [µg/mL] | MIC (Candida albicans) [µg/mL] | SMILES | IC50 (M109) [µg/mL] | IC12 (Saccharomyces cerevisiae [2]) [µg/mL] | IC12 (Saccharomyces cerevisiae [3]) [µg/mL] | IC12 (Saccharomyces cerevisiae [4]) [µg/mL]
12.5 (≈ 13.5 µM) | 1.6 (≈ 1.73 µM) | C[C@@H]1[C@H](O)[C@@H](C)/C=C/C=C/C=C/C=C/C=C/C=C/C=C/[C@H](O[C@@H]2O[C@H](C)[C@@H](O)[C@H](N)[C@@H]2O)C[C@@H]2O[C@](O)(C[C@@H](O)C[C@@H](O)[C@H](O)CC[C@@H](O)C[C@@H](O)CC(=O)O[C@H]1C)C[C@H](O)[C@H]2C(=O)O [AMPHOTERICIN B] | 7.5 (≈ 8.12 µM) | 15.6 | 25 | 8.1
6.25 (≈ 15.1 µM) | < 3.1 | C[C@H](C1=NC[C@](C)(O)CC1)[C@H]1CC[C@H]2[C@@H]3CC=C4C[C@@H](O)CC[C@]4(C)[C@H]3CC[C@]12C | 31.2 (≈ 75.4 µM) | 2.5 | 4 | 0.35
100 (≈ 242 µM) | 200 (≈ 484 µM) | C[C@H]1CCC([C@@H](C)[C@H]2CC[C@H]3[C@@H]4CC=C5[C@@H](O)[C@@H](O)CC[C@]5(C)[C@H]4CC[C@]23C)=NC1 | 15.5 (≈ 37.5 µM) | 10 | > 50 | 12
6.25 (≈ 15.7 µM) | 12.5 (≈ 31.4 µM) | C[C@H]1CCC([C@H](C)[C@H]2CC[C@H]3[C@@H]4CC=C5C[C@@H](O)CC[C@]5(C)[C@H]4CC[C@]23C)=NC1 |  | 1.12 | 0.69 | 0.88
200 (≈ 484 µM) | 400 (≈ 967 µM) | C[C@H]1CCC([C@H](C)[C@H]2CC[C@H]3[C@@H]4CC=C5[C@@H](O)[C@@H](O)CC[C@]5(C)[C@H]4CC[C@]23C)=NC1 | 10.5 (≈ 25.4 µM) | 23 | 24 | 10
6.25 (≈ 15.7 µM) | 25 (≈ 62.9 µM) | C[C@H]1CCC([C@@H](C)[C@H]2CC[C@H]3[C@@H]4CC=C5C[C@@H](O)CC[C@]5(C)[C@H]4CC[C@]23C)=NC1 [VERAZINE] | 12.5 (≈ 31.4 µM) | 0.25 | 0.14 | 0.14

Second part, the molecule before the results:

SMILES | MIC (Saccharomyces cerevisiae [1]) [µg/mL] | MIC (Candida albicans) [µg/mL] | IC50 (M109) [µg/mL] | IC12 (Saccharomyces cerevisiae [2]) [µg/mL] | IC12 (Saccharomyces cerevisiae [3]) [µg/mL] | IC12 (Saccharomyces cerevisiae [4]) [µg/mL]
Cc1cnc([C@H](C)[C@H]2CC[C@H]3[C@@H]4CC=C5C[C@@H](O)CC[C@]5(C)[C@H]4CC[C@]23C)c(O)c1 [ECLIPTALBINE] | 20 (≈ 48.8 µM) | 20 (≈ 48.8 µM) | > 20 | 0.7 | 0.4 | 0.04
C[C@H]1CC[C@@H]([C@@H](C)[C@H]2CC[C@H]3[C@@H]4CC=C5C[C@@H](O)CC[C@]5(C)[C@H]4CC[C@]23C)NC1 [VERAMILINE] |  |  |  | 3 | 4 | 3
CC(=O)N1CCN(c2ccc(OCC3COC(Cn4ccnc4)(c4ccc(Cl)cc4Cl)O3)cc2)CC1 (centres undefined) [KETOCONAZOLE] | 1.6 (≈ 3.01 µM) | < 0.8 | 17 (≈ 32 µM) | 4.8 | 9.4 | 2.5
C[C@H]1CCC([C@H](C)[C@H]2CC[C@H]3[C@@H]4CCC5=CC(=O)CC[C@]5(C)[C@H]4CC[C@]23C)=NC1 |  |  | 16.8 (≈ 42.5 µM) | 45 | 50 | 14
